Experimental data as given in ChEMBL document CHEMBL3870358, “Covalent Guanosine Mimetic Inhibitors of G12C KRAS” (ACS Med Chem Lett, 2017).

Assays:
[1] = tested on: GTPase KRas (Homo sapiens), P01116 [G12C]; experiment: Binding affinity to recombinant GDP-loaded KRAS G12C mutant (unknown origin) assessed as half life at 115 uM by CPM-probe based fluorescence assay
Method in brief: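 Chemosensor competition assay. Purified recombinant GDP-loaded KRAS G12C incubated with compound, then probed at several time points with a probe detecting free unreacted Cys12 thiol. Read-out combines GDP displacement kinetics with covalent inactivation.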

GTPase KRas = GTPase KRas (Homo sapiens, UniProt P01116, G12C); experiment: Binding affinity to GMP-stabilized FLAG-tagged KRAS G12C mutant (unknown origin) using desthiobiotin-GTP probe by alphascreen assay
Method in brief: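 Nucleotide-free recombinant KRAS G12C purified and stabilised with excess GMP, incubated with compound, then probed with GTP-desthiobiotin acyl phosphate probe (reacts with Lys16). Desthiobiotinylated protein detected by AlphaScreen (ActivAlpha). Observed reaction rates plotted against compound concentration and fit to kobs = kinact[I]/(Ki + [I]) to extract kinact and Ki.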

[2] = tested on: GTPase KRas (Homo sapiens), P01116 [G12C]; experiment: Binding affinity to GMP-stabilized FLAG-tagged KRAS G12C mutant (unknown origin) assessed as inactivation constant using desthiobiotin-GTP probe by alphascreen assay
Method in brief: (§1)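 Nucleotide-free purified KRAS G12C, stabilized with excess GMP, incubated with compound. Remaining enzyme then labeled by a GTP-desthiobiotin acyl phosphate probe that reacts with Lys16, and detected with AlphaScreen reagents. Reaction rates were plotted against compound concentration and fit to kobs = kinact[I]/(Ki + [I]) to estimate kinact and Ki.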

[3] = tested on: GTPase KRas (Homo sapiens), P01116 [G12C]; experiment: Binding affinity to GMP-stabilized FLAG-tagged KRAS G12C mutant (unknown origin) assessed as ratio of Kinact to Ki using desthiobiotin-GTP probe by alphascreen assay; method in brief: as §1
[4] = Binding affinity to Mg2+ ion assessed as compound concentration required to reach Mg2+ dependent shift plateau by 31P NMR analysis
[5] = Binding affinity to Mg2+ ion assessed as compound concentration required to show half maximal Mg2+ dependent shift by 31P NMR analysis

GTPase KRas (Homo sapiens), P01116 [G12C], sequence (P01116 whole entry G12C): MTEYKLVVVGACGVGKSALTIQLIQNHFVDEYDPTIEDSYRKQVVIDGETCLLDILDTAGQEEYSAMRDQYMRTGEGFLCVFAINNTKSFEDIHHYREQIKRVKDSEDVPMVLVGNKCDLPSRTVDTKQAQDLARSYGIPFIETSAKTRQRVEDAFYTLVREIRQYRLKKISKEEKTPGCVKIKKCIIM
GTPase KRas, sequence (P01116 whole entry G12C): as above

SMILES	T1/2 [1]	Ki (GTPase KRas)	Kinact [2]	Ratio [3]	Activity [4]	Activity [5]
Nc1nc2c(ncn2[C@@H]2O[C@H](COP(=O)(O)CP(=O)(O)OC3CCCN(C(=O)CCl)C3)[C@@H](O)[C@H]2O)c(=O)[nH]1 (mixture of isomers)	12 h	3500 nM	0.55 min⁻¹	0.16 min⁻¹ µM⁻¹	–	–
Nc1nc2c(ncn2[C@@H]2O[C@H](COP(=O)(O)OP(=O)(O)OCCNC(=O)CCl)[C@@H](O)[C@H]2O)c(=O)[nH]1	0.68 h	9 nM	0.86 min⁻¹	95 min⁻¹ µM⁻¹	–	–
Nc1nc2c(ncn2[C@@H]2O[C@H](COC(=O)CS(=O)(=O)NCCNC(=O)CCl)[C@@H](O)[C@H]2O)c(=O)[nH]1	24 h	> 10000 nM	–	–	–	–
CC(C)(CNC(=O)CCl)COP(=O)(O)CP(=O)(O)OC[C@H]1O[C@@H](n2cnc3c(=O)[nH]c(N)nc32)[C@H](O)[C@@H]1O	20 h	5000 nM	0.14 min⁻¹	0.028 min⁻¹ µM⁻¹	–	–
Nc1nc2c(ncn2[C@@H]2O[C@H](COP(=O)(O)CC(=O)OCCNC(=O)CCl)[C@@H](O)[C@H]2O)c(=O)[nH]1	84 h	15200 nM	0.055 min⁻¹	0.003 min⁻¹ µM⁻¹	–	–
Nc1nc2c(ncn2[C@@H]2O[C@H](COC(=O)CP(=O)(O)OCCNC(=O)CCl)[C@@H](O)[C@H]2O)c(=O)[nH]1	47 h	2200 nM	0.053 min⁻¹	0.02 min⁻¹ µM⁻¹	–	–
Nc1nc2c(ncn2[C@@H]2O[C@H](COP(=O)(O)CP(=O)(O)O[C@@H]3CC[C@@H](NC(=O)CCl)C3)[C@@H](O)[C@H]2O)c(=O)[nH]1 (mixture of isomers)	64 h	36000 nM	2.3 min⁻¹	0.06 min⁻¹ µM⁻¹	–	–
Nc1nc2c(ncn2[C@@H]2O[C@H](COP(=O)(O)OP(=O)(O)OP(=O)(O)O)[C@@H](O)[C@H]2O)c(=O)[nH]1	–	–	–	–	2 equiv	0.5 equiv
Nc1nc2c(ncn2[C@@H]2O[C@H](CNc3c(NCCCNC(=O)CCl)c(=O)c3=O)[C@@H](O)[C@H]2O)c(=O)[nH]1	13 h	> 25000 nM	–	–	–	–
Nc1nc2c(ncn2[C@@H]2O[C@H](COP(=O)(O)CP(=O)(O)OCCNC(=O)CCl)[C@@H](O)[C@H]2O)c(=O)[nH]1	2.1 h	2700 nM	0.06 min⁻¹	0.02 min⁻¹ µM⁻¹	–	–
Nc1nc2c(ncn2[C@@H]2O[C@H](COS(=O)(=O)NC(=O)OCCNC(=O)CCl)[C@@H](O)[C@H]2O)c(=O)[nH]1	9.5 h	5000 nM	0.24 min⁻¹	0.05 min⁻¹ µM⁻¹	–	–
Nc1nc2c(ncn2[C@@H]2O[C@H](COP(=O)(O)C(F)(F)P(=O)(O)OCCNC(=O)CCl)[C@@H](O)[C@H]2O)c(=O)[nH]1	4.2 h	380 nM	0.365 min⁻¹	0.9 min⁻¹ µM⁻¹	–	–
Nc1nc2c(ncn2[C@@H]2O[C@H](COP(=O)(O)CS(=O)(=O)NCCNC(=O)CCl)[C@@H](O)[C@H]2O)c(=O)[nH]1	2.3 h	1600 nM	0.33 min⁻¹	0.2 min⁻¹ µM⁻¹	–	–
Nc1nc2c(ncn2[C@@H]2O[C@H](COP(=O)(O)CP(=O)(O)OC3CCN(C(=O)CCl)C3)[C@@H](O)[C@H]2O)c(=O)[nH]1 (stereo not given in full)	1.1 h	920 nM	2.2 min⁻¹	2.4 min⁻¹ µM⁻¹	–	–
Nc1nc2c(ncn2[C@@H]2O[C@H](COP(=O)(O)C(F)(F)P(=O)(O)OCCCNC(=O)CCl)[C@@H](O)[C@H]2O)c(=O)[nH]1	1.06 h	382 nM	0.3 min⁻¹	0.8 min⁻¹ µM⁻¹	–	< 20 equiv
C=CC(=O)NCCOP(=O)(O)OP(=O)(O)OC[C@H]1O[C@@H](n2cnc3c(=O)[nH]c(N)nc32)[C@H](O)[C@@H]1O	0.6 h	280 nM	2.12 min⁻¹	7.6 min⁻¹ µM⁻¹	–	–
Nc1nc2c(ncn2[C@@H]2O[C@H](COP(=O)(O)C(F)P(=O)(O)OCCNC(=O)CCl)[C@@H](O)[C@H]2O)c(=O)[nH]1 (mixture of isomers)	6.6 h	8000 nM	0.21 min⁻¹	0.03 min⁻¹ µM⁻¹	–	–
Nc1nc2c(ncn2[C@@H]2O[C@H](COP(=O)(O)CP(=O)(O)O[C@@H]3CC[C@H](NC(=O)CCl)C3)[C@@H](O)[C@H]2O)c(=O)[nH]1 (mixture of isomers)	42 h	50000 nM	1 min⁻¹	0.02 min⁻¹ µM⁻¹	–	–
Nc1nc2c(ncn2[C@@H]2O[C@H](COP(=O)(O)OP(=O)(O)O)[C@@H](O)[C@H]2O)c(=O)[nH]1	–	–	–	–	2 equiv	0.5 equiv
Nc1nc2c(ncn2[C@@H]2O[C@H](COP(=O)(O)CP(=O)(O)OCCCNC(=O)CCl)[C@@H](O)[C@H]2O)c(=O)[nH]1	2.5 h	374 nM	0.07 min⁻¹	0.2 min⁻¹ µM⁻¹	–	–
COC(=O)/C=C/CCCOP(=O)(O)CP(=O)(O)OC[C@H]1O[C@@H](n2cnc3c(=O)[nH]c(N)nc32)[C@H](O)[C@@H]1O	120 h	> 20000 nM	–	–	–	–
